Data published in ChEMBL document CHEMBL1137681, “Design, synthesis and characterization of N9/N7-substituted 6-aminopurines as VEGF-R and EGF-R inhibitors” (Eur J Med Chem, 2009).
Values belong to the compound of their own block, whether it stands above or below them. Calls of active or inactive are those of the source. No cut-off for these calls is given here.

What was measured:
[1] = biological target: Mitogen-activated protein kinase 12 (Homo sapiens) (UniProt P53778); experiment: Inhibition of SAPK3 at 10 uM
[2] = biological target: Mitogen-activated protein kinase 3 (Homo sapiens) (UniProt P27361); experiment: Inhibition of human ERK1 at 10 uM
[3] = biological target: Serine/threonine-protein kinase D1 (Homo sapiens) (UniProt Q15139); experiment: Inhibition of human PKD1 at 10 uM
[4] = Inhibition of PKBbeta S474D mutant at 10 uM
[5] = biological target: Mitogen-activated protein kinase 14 (Homo sapiens) (UniProt Q16539); experiment: Inhibition of SAPK2a at 10 uM
[6] = biological target: MAP kinase-activated protein kinase 2 (Homo sapiens) (UniProt P49137); experiment: Inhibition of MAPKAP-K2 (delta 1-45) at 10 uM
[7] = biological target: MAP kinase-activated protein kinase 5 (Homo sapiens) (UniProt Q8IW41); experiment: Inhibition of PRAK at 10 uM
[8] = biological target: MAP/microtubule affinity-regulating kinase 3 (Homo sapiens) (UniProt P27448); experiment: Inhibition of human MARK3 at 10 uM
Rattus norvegicus = species on record: Rattus norvegicus; experiment: Inhibition of rat AMPK at 10 uM
[9] = biological target: Aurora kinase C (Homo sapiens) (UniProt Q9UQB9); experiment: Inhibition of human aurora C at 10 uM
[10] = biological target: Mitogen-activated protein kinase 1 (Mus musculus) (UniProt P63085); experiment: Inhibition of mouse MAPK2 at 10 uM
[11] = biological target: Serine/threonine-protein kinase Chk1 (Homo sapiens) (UniProt O14757); experiment: Inhibition of CHK1 at 10 uM
[12] = biological target: 3-phosphoinositide-dependent protein kinase 1 (PDPK1) (Homo sapiens) (UniProt O15530); experiment: Inhibition of PDK1 (delta 1-51) at 10 uM
Aurora kinase B = Aurora kinase B (Homo sapiens, UniProt Q96GD4); experiment: Inhibition of Aurora B at 10 uM
[13] = biological target: Fibroblast growth factor receptor 1 (Homo sapiens) (UniProt P11362); experiment: Inhibition of human FGFR1 at 10 uM
[14] = biological target: Serine/threonine-protein kinase N2 (Homo sapiens) (UniProt Q16513); experiment: Inhibition of PRK2 at 10 uM
[15] = biological target: Proto-oncogene tyrosine-protein kinase Src (Gallus gallus) (UniProt P00523); experiment: Inhibition of chick SRC at 10 uM
[16] = biological target: Serine/threonine-protein kinase pim-1 (Homo sapiens) (UniProt P11309); experiment: Inhibition of human PIM1 at 10 uM
[17] = biological target: Lymphokine-activated killer T-cell-originated protein kinase (Homo sapiens) (UniProt Q96KB5); experiment: Inhibition of PBK at 10 uM
[18] = biological target: Serine/threonine-protein kinase Nek6 (Homo sapiens) (UniProt Q9HC98); experiment: Inhibition of NEK6 at 10 uM
[19] = biological target: Homeodomain-interacting protein kinase 2 (Homo sapiens) (UniProt Q9H2X6); experiment: Inhibition of human HIPK2 at 10 uM
[20] = biological target: SRSF protein kinase 1 (Homo sapiens) (UniProt Q96SB4); experiment: Inhibition of SRPK1 at 10 uM
[21] = biological target: Inhibitor of nuclear factor kappa-B kinase subunit epsilon (Homo sapiens) (UniProt Q14164); experiment: Inhibition of human IKKe at 10 uM
[22] = biological target: Eukaryotic elongation factor 2 kinase (Homo sapiens) (UniProt O00418); experiment: Inhibition of human EF2K at 10 uM
[23] = biological target: Serine/threonine-protein kinase PLK1 (Homo sapiens) (UniProt P53350); experiment: Inhibition of human okadaic acid sensitive PLK1 at 10 uM
[24] = biological target: Serine/threonine-protein kinase PAK 4 (Homo sapiens) (UniProt O96013); experiment: Inhibition of human PAK4 at 10 uM
[25] = biological target: Serine/threonine-protein kinase pim-2 (Homo sapiens) (UniProt Q9P1W9); experiment: Inhibition of PIM2 at 10 uM
[26] = biological target: Calcium/calmodulin-dependent protein kinase type 1 (Homo sapiens) (UniProt Q14012); experiment: Inhibition of CAMK1 at 10 uM
[27] = biological target: MAP kinase-activated protein kinase 3 (Homo sapiens) (UniProt Q16644); experiment: Inhibition of MAPKAP-K3 at 10 uM
[28] = biological target: Protein kinase C zeta type (Homo sapiens) (UniProt Q05513); experiment: Inhibition of human PKCzeta at 10 uM
[29] = biological target: Dual specificity tyrosine-phosphorylation-regulated kinase 2 (Homo sapiens) (UniProt Q92630); experiment: Inhibition of human DYRK2 at 10 uM
[30] = biological target: Serine/threonine-protein kinase TBK1 (Homo sapiens) (UniProt Q9UHD2); experiment: Inhibition of human TBK1 at 10 uM
[31] = biological target: Serine/threonine-protein kinase PLK1 (Homo sapiens) (UniProt P53350); experiment: Inhibition of human PLK1 at 10 uM
[32] = biological target: Vascular endothelial growth factor receptor 3 (Homo sapiens, UniProt P35916); experiment: Inhibition of VEGFR3 up to 100 uM
[33] = biological target: Receptor tyrosine-protein kinase erbB-2 (Homo sapiens, UniProt P04626); experiment: Inhibition of ERBB2 up to 100 uM
How it was run: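 Buffer: HEPES-NaOH pH 7.5, Mg2+/Mn2+, vanadate, DTT, PEG20000, 1% DMSO. Incubated 30 °C for 80 min, stopped with 2% H3PO4, washed, and scintillation-counted. IC50 from 10 concentrations in singlicate.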

Angiopoietin-1 receptor = Angiopoietin-1 receptor (Homo sapiens, UniProt Q02763); experiment: Inhibition of TIE2 up to 100 uM
[34] = biological target: Proto-oncogene tyrosine-protein kinase Src (Homo sapiens, UniProt P12931); experiment: Inhibition of SRC up to 100 uM
[35] = biological target: Serine/threonine-protein kinase B-raf (Homo sapiens, UniProt P15056, V600E); experiment: Inhibition of BRAF V600E mutant

Sequence of Serine/threonine-protein kinase PLK1 (Homo sapiens) (P53350 whole entry): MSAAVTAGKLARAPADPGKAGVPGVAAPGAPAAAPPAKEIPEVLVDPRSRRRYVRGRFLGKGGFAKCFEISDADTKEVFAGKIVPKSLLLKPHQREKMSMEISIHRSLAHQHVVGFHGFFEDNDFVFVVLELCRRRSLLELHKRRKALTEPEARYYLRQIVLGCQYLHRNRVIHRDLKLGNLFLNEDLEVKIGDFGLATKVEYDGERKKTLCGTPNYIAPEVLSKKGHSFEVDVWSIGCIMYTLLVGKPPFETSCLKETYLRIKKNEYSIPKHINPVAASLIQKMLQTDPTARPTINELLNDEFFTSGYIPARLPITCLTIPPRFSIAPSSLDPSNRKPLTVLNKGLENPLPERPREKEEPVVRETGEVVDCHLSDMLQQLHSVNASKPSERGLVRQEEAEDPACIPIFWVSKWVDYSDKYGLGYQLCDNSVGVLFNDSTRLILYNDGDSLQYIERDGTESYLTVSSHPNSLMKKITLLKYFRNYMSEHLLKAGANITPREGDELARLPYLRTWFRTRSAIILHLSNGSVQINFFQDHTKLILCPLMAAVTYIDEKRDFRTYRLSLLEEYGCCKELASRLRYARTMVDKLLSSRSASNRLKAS
Sequence of Lymphokine-activated killer T-cell-originated protein kinase (Homo sapiens) (Q96KB5 whole entry): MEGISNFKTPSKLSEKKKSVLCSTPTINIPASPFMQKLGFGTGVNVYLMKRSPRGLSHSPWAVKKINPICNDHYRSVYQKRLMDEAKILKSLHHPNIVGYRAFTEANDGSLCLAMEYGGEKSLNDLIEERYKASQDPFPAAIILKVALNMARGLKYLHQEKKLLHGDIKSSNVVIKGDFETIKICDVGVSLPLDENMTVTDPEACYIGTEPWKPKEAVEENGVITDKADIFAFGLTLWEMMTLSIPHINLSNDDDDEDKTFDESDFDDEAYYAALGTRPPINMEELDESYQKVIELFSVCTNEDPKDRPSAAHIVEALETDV
Sequence of Serine/threonine-protein kinase TBK1 (Homo sapiens) (Q9UHD2 whole entry): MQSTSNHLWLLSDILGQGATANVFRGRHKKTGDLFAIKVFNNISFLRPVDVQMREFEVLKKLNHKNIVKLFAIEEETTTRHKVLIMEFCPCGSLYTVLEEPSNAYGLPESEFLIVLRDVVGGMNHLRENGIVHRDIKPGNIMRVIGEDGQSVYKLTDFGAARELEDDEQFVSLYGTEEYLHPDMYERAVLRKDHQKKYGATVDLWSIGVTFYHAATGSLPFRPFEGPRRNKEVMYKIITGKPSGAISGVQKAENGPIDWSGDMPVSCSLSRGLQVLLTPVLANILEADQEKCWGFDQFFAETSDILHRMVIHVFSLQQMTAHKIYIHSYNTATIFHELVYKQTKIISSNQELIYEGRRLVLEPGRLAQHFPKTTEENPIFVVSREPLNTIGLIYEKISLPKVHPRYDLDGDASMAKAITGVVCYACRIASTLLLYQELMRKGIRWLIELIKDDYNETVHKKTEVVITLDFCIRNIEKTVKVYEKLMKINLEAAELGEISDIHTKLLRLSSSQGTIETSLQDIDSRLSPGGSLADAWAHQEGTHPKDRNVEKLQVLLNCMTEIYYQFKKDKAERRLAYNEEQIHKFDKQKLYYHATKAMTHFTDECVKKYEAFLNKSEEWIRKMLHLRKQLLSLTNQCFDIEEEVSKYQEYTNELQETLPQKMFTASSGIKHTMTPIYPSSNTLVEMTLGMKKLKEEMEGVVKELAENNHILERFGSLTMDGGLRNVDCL
Sequence of Serine/threonine-protein kinase D1 (Homo sapiens) (Q15139 whole entry): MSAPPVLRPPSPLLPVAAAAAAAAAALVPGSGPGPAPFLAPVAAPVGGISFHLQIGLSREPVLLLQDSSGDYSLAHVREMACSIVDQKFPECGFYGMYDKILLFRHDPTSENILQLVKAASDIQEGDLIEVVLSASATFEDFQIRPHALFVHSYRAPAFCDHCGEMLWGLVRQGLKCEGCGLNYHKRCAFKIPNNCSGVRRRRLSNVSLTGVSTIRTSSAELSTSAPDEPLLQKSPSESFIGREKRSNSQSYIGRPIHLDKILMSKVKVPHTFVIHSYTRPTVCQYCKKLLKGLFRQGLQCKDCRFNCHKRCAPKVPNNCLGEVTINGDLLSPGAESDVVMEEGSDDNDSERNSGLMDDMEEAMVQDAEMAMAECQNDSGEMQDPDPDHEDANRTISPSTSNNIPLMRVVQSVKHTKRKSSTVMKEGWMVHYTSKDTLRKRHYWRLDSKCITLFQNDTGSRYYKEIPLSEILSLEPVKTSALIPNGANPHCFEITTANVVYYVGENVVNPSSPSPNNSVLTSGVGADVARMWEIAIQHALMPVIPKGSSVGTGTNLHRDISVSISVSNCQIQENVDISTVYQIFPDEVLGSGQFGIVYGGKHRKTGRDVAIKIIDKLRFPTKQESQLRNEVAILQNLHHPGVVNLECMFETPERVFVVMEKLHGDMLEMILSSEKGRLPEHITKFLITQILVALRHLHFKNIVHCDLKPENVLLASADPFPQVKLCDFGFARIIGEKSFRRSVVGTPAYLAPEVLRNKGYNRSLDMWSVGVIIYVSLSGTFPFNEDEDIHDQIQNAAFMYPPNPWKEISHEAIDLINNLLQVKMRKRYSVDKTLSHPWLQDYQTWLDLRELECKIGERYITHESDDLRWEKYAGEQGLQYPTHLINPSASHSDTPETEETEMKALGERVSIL
Sequence of Serine/threonine-protein kinase PAK 4 (Homo sapiens) (O96013 whole entry, looked up): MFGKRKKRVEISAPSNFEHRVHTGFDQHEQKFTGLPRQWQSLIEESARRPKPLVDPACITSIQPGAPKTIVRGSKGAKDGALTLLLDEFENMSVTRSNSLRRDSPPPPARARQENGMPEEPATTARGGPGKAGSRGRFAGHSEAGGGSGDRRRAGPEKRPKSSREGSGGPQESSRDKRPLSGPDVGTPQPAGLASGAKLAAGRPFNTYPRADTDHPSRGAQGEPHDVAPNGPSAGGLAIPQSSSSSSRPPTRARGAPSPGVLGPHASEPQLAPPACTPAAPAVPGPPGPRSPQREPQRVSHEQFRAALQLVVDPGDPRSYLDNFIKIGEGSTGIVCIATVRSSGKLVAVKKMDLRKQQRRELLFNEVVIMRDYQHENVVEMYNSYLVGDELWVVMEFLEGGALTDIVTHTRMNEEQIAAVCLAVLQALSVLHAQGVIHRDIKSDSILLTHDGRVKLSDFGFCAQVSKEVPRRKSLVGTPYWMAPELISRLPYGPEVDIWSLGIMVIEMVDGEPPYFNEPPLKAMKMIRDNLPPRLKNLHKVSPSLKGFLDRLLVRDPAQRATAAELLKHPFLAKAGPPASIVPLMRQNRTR
Sequence of Calcium/calmodulin-dependent protein kinase type 1 (Homo sapiens) (Q14012 whole entry, looked up): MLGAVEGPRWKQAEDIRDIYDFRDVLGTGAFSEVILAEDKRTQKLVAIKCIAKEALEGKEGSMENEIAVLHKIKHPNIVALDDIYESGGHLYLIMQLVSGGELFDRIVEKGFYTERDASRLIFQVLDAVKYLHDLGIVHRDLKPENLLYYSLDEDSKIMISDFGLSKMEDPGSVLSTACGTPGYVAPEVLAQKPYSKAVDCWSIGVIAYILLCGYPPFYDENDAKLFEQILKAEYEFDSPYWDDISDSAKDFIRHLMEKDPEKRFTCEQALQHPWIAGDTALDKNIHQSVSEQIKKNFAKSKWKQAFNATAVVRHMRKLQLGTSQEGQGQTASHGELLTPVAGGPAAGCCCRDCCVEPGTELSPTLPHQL
Sequence of Proto-oncogene tyrosine-protein kinase Src (P12931 2-536 limits assumed): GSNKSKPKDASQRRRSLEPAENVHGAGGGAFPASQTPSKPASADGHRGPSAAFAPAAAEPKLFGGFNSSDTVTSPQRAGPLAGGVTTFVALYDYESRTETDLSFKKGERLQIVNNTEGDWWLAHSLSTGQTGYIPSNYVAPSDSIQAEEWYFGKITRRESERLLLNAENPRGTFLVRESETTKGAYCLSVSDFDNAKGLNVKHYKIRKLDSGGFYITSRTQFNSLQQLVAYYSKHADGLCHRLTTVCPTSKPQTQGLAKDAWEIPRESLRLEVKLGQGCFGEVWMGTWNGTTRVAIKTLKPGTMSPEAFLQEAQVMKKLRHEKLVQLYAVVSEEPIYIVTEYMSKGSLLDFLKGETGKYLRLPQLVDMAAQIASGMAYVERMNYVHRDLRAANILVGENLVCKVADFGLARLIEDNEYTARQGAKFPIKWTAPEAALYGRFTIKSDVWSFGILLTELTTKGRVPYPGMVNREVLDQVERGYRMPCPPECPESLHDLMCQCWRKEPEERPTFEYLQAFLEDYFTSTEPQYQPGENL
Sequence of Protein kinase C zeta type (Homo sapiens) (Q05513 whole entry): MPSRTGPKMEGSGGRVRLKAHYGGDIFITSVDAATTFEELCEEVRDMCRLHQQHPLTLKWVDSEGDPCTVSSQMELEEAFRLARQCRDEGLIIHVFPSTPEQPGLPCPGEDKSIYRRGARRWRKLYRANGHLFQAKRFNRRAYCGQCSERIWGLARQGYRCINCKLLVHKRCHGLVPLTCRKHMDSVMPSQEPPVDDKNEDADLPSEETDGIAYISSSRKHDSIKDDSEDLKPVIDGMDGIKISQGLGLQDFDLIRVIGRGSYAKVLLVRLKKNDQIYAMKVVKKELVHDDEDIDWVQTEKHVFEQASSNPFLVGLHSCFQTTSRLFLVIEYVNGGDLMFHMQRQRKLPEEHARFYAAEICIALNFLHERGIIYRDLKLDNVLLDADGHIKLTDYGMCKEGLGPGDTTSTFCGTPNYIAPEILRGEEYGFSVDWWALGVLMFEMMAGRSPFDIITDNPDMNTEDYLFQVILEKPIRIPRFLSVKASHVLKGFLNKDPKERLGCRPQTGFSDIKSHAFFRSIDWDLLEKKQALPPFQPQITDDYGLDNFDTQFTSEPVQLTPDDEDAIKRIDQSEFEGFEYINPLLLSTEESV
Sequence of Mitogen-activated protein kinase 12 (Homo sapiens) (P53778 whole entry): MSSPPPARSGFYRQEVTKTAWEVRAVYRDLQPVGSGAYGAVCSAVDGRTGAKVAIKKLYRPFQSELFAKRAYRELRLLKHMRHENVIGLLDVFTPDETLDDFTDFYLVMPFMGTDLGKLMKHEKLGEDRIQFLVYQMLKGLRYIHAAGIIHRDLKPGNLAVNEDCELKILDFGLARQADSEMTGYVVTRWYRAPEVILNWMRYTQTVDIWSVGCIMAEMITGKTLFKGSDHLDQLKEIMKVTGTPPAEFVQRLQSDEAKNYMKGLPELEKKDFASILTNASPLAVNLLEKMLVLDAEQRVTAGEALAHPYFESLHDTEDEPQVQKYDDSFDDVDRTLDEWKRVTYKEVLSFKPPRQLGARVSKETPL

inhibition [1]: inactive
inhibition [2]: inactive
inhibition [3]: inactive
inhibition [4]: inactive
inhibition [5]: inactive
inhibition [6]: inactive
inhibition [7]: inactive
inhibition [8]: inactive
inhibition (Rattus norvegicus): inactive
inhibition [9]: inactive
inhibition [10]: inactive
inhibition [11]: inactive
inhibition [12]: inactive
inhibition (Aurora kinase B): inactive
inhibition [13]: inactive
inhibition [14]: inactive
inhibition [15]: inactive
inhibition [16]: inactive
inhibition [18]: inactive
inhibition [19]: inactive
inhibition [20]: inactive
inhibition [21]: inactive
inhibition [22]: inactive
inhibition [23]: inactive
inhibition [24]: inactive
inhibition [25]: inactive
inhibition [26]: inactive
inhibition [27]: inactive
inhibition [28]: inactive
inhibition [29]: inactive
inhibition [30]: inactive
inhibition [31]: inactive
SMILES: Nc1ncnc2ncn(CC(=O)c3c[nH]c4ccccc34)c12
inhibition [17]: inactive

inhibition [32]: inactive
SMILES: Nc1ncnc2ncn(CC(=O)c3ccccc3)c12

inhibition [33]: inactive
inhibition (Angiopoietin-1 receptor): inactive
inhibition [34]: inactive
SMILES: Nc1ncnc2c1ncn2CC(=O)c1ccccc1

IC50 [35]: 82 µM
SMILES: Nc1ncnc2c1ncn2CC(=O)c1c[nH]c2ccccc12
